Test results published in ChEMBL document CHEMBL1130025, “Dihydro(alkylthio)(naphthylmethyl)oxopyrimidines: novel non-nucleoside reverse transcriptase inhibitors of the S-DABO series” (J Med Chem, 1997).

Tests used:
MT4 [1] = assay: Dose required to reduce the viability of mock-infected cells by 50%; type: functional; conditions: Homo sapiens
Outline: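 Mock-infected MT-4 cells (1×10^4 per well) were exposed to compound dilutions in parallel with the antiviral assay. After 4 days at 37 °C, viability was measured by MTT. CC50 is the dose reducing viable cell number by 50%.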

MT4 [2] = assay: Dose required to achieve 50% protection of MT-4 cells from the HIV-1 induced cytopathogenicity in HIV-1 infected MT-4 cells; conditions: Homo sapiens
[3] = test system: Human immunodeficiency virus type 1; assay: Selectivity index is the ratio of CC50 to EC50; conditions: Human immunodeficiency virus 1

SMILES	CC50 (MT4 [1])	EC50 (MT4 [2])	Ratio [3]
Oc1cc(-c2ccccc2)nc(SC2CCCC2)n1	> 300 µM	> 300 µM	–
Oc1cc(Cc2cccc3ccccc23)nc(SC2CCCCCC2)n1	> 300 µM	3 µM	> 100
Oc1cc(CSc2ccccc2)nc(SC2CCCCC2)n1	> 300 µM	32 µM	> 9.4
Oc1cc(CCc2ccccc2)nc(SC2CCCC2)n1	112 µM	81.5 µM	1.4
CCCC(C)Sc1nc(O)cc(Cc2cccc3ccccc23)n1 (centres undefined)	158 µM	4.6 µM	34
Cc1c(O)nc(S)nc1CCc1ccccc1	> 300 µM	> 300 µM	–
Cc1cccc(Cc2nc(SC3CCCCC3)nc(Cl)c2C)c1	133 µM	> 133 µM	–
Cc1cccc(Cc2nc(SC3CCCCC3)nc(S)c2C)c1	176 µM	14.6 µM	12
Cc1c(O)nc(SC2CCCC2)nc1-c1ccccc1	175 µM	> 175 µM	–
CCC(C)Sc1nc(O)c(C)c(CSc2ccccc2)n1 (centres undefined)	75 µM	23 µM	3.3
Cc1nc(SC2CCCCC2)nc(O)c1Cc1ccccc1	> 300 µM	> 300 µM	–
Oc1cc(COc2ccccc2)nc(SC2CCCCC2)n1	> 300 µM	> 300 µM	–
Cc1cccc(Cc2nc(SC3CCCCC3)n(C)c(=O)c2C)c1	44 µM	> 44 µM	–
CCC(C)Sc1nc(O)c(C)c(-c2ccccc2)n1 (centres undefined)	126 µM	> 126 µM	–
Oc1cc(Cc2ccc3ccccc3c2)nc(SC2CCCC2)n1	> 300 µM	3.7 µM	> 8.1
CCC(C)Sc1nc(O)cc(COc2ccccc2)n1 (centres undefined)	> 300 µM	52 µM	> 6
Cc1c(O)nc(SC2CCCC2)nc1CSc1ccccc1	> 300 µM	150 µM	> 2
COc1nc(SC2CCCCC2)nc(Cc2cccc(C)c2)c1C	> 300 µM	> 300 µM	–
Oc1cc(COc2ccccc2)nc(S)n1	> 300 µM	> 300 µM	–
CCCCCCCCCCCSc1nc(O)cc(Cc2cccc3ccccc23)n1	> 300 µM	> 300 µM	–

SMILES	CC50 (MT4 [1])	EC50 (MT4 [2])	Ratio [3]
Cc1c(O)nc(S)nc1CSc1ccccc1	> 300 µM	> 300 µM	–
CCC(C)Sc1nc(SC2CCCCC2)nc(Cc2cccc(C)c2)c1C (centres undefined)	> 300 µM	> 300 µM	–
Oc1cc(-c2ccccc2)nc(SC2CCCCC2)n1	> 300 µM	> 300 µM	–
Oc1cc(CSc2ccccc2)nc(S)n1	> 300 µM	> 300 µM	–
Cc1cccc(Cc2nc(SC3CCCCC3)nc(N)c2C)c1	> 200 µM	> 200 µM	–
Cc1c(O)nc(SC2CCCCC2)nc1-c1ccccc1	> 300 µM	> 300 µM	–
Cc1cccc(Cc2nc(SC3CCCCC3)ncc2C)c1	128 µM	> 128 µM	–
Cc1c(O)nc(S)nc1COc1ccccc1	> 300 µM	> 300 µM	–
Cc1cccc(Cc2nc(SC3CCCCC3)nc(N/N=C(/N)S)c2C)c1	24 µM	> 24 µM	–
Cc1nc(SC2CCCC2)nc(O)c1Cc1ccccc1	> 300 µM	> 300 µM	–
CCC(C)Sc1nc(O)c(C)c(Cc2cccc(C)c2)n1 (centres undefined)	100 µM	–	100
CCC(C)Sc1nc(C)c(Cc2ccccc2)c(O)n1 (centres undefined)	> 300 µM	> 300 µM	–
CCC(C)Sc1nc(O)cc(-c2ccccc2)n1 (centres undefined)	> 300 µM	> 300 µM	–
Cc1c(O)nc(S)nc1Cc1cccc2ccccc12	145 µM	> 145 µM	–
Cc1cccc(Cc2nc(SC3CCCC3)nc(O)c2C)c1	> 300 µM	–	> 500
Oc1cc(Cc2cccc3ccccc23)nc(S)n1	> 300 µM	> 300 µM	–
CCCc1cc(O)nc(SC2CCCCC2)n1	210 µM	> 210 µM	–
Cc1c(O)nc(S)nc1Cc1ccc2ccccc2c1	91 µM	> 91 µM	–
CCCc1cc(O)nc(SC(C)CC)n1 (centres undefined)	246 µM	> 246 µM	–
Oc1cc(Cc2ccc3ccccc3c2)nc(S)n1	> 300 µM	> 300 µM	–
